The record followed here is ChEMBL document CHEMBL1140706, “A Novel iron-chelating derivative of the neuroprotective peptide NAPVSIPQ shows superior antioxidant and antineurodegenerative capabilities” (J Med Chem, 2008).

A short description of data set [1]: Iron chelating activity by ferrozine method. It is filed as functional. In a few lines: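 Competition with ferrozine for Fe(II) in 5% ammonium acetate buffer, pH 6.9. Compound (100–600 µM, duplicate) preincubated 30 min with 15 µM FeSO4, then 60 µM ferrozine added for 1 h at ambient temperature. Absorbance read at 562 nm with blank subtracted. Chelating effect % = [1 − sample/control] × 100. n = 3 in duplicate.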

The test system of data set [2] is Brain. Put plainly: Inhibition of iron/ascorbate-induced lipid peroxidation in Sprague-Dawley rat brain mitochondrial membrane homogenate. In kind it is functional, tissue-based. In a few lines:
(§1)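 Crude mitochondrial fraction from brains of male Sprague-Dawley rats (250–300 g). Assay in 25 mM Tris-HCl pH 7.5 with 25 µM ascorbate, 40 µg protein, 1.5 µM FeSO4 and compound (10–750 µM). Shaken 2 h at ambient temperature, then TCA stop and TBA at 95 °C for 30 min. Read at 532 nm, blank subtracted, percent of control. n = 3 in duplicate.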

Data set [3] relates to Brain. Put plainly: Inhibition of iron/ascorbate-induced lipid peroxidation in Sprague-Dawley rat brain mitochondrial membrane homogenate at 100 uM. In kind it is functional, tissue-based. The method, boiled down: as §1
A short description of data set [4]: Effect on iron-induced hydroxyl radical generation assessed as reduction in EPR signals relative to control. It is filed as functional. On the set-up: scale not given: the % may be the effect or the level left. The method, boiled down: (§2)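 Fenton system of 100 µM FeSO4, 200 µM H2O2 and 35 mM PBN spin trap. Compound added 2 min before H2O2. EPR spectrum recorded at room temperature in a quartz flat cell. PBN-OH spin adduct level estimated from peak intensity of the middle field doublet and expressed as percent of control. Mean ± SEM, n = 3.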

The nature of data set [5]: Effect on iron-induced hydroxyl radical generation assessed as reduction in EPR signals at 300 uM relative to control. It is filed as functional. Also on record: scale not given: the % may be the effect or the level left. In a few lines: as §2
Data set [6] is described as follows: Effect on iron-induced hydroxyl radical generation assessed as reduction in EPR signals. In kind it is functional. The method, boiled down: as §2
The subject of data set [7] is SH-SY5Y. Put plainly: Neuroprotective activity against hydrogen persoxide-induced cell death in human SH-SY5Y cells upto 10 uM by MTT assay. It is filed as ADME, cell-based. The method, boiled down:
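SH-SY5Y cells seeded at 0.5 × 10^4 per well in MEM/F-12 with 10% FCS and allowed to attach for 24 h. Compound added immediately before 80 µM H2O2, then 24 h at 37 °C. MTT for 2 h, then SDS/HCl lysis for 24 h, read at 570/650 nm. Viability expressed as percent of cells not treated with H2O2. n = 7 over two experiments.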

In data set [8] the test system is Brain. Put plainly: Inhibition of iron/ascorbate-induced lipid peroxidation in Sprague-Dawley rat brain mitochondrial membrane homogenate at 15 uM. It is filed as functional, tissue-based. The method, boiled down: as §1
Data set [9] concerns SH-SY5Y. Briefly: Neuroprotective activity against hydrogen persoxide-induced cell death in human SH-SY5Y cells assessed as cell viability at 1 uM by MTT assay relative to control. It is filed as cell-based. The note with it: read-out: Activity. In a few lines: (§3)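 SH-SY5Y cells grown in 1:1 Eagle MEM/Ham's F-12 with 10% FCS, 37 °C, 5% CO2; seeded 0.5 × 10^4 cells/well, attached 24 h. Compounds or vehicle added just before 80 µM H2O2. After 24 h at 37 °C, MTT added for 2 h, then SDS/HCl for a further 24 h; absorbance read at 570/650 nm. Viability expressed as percent of cells not treated with H2O2.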

The subject of data set [10] is SH-SY5Y. Put plainly: Neuroprotective activity against hydrogen persoxide-induced cell death in human SH-SY5Y cells assessed as cell viability at 10 uM by MTT assay relative to control. The note with it: read-out: Activity. In kind it is cell-based. In a few lines:
as §3
(Tetrazolium assays rely on reduction of a dye to a coloured formazan, in cell work by metabolically active cells.)

The nature of data set [11]: Effect on iron-induced hydroxyl radical generation assessed as increase in PBN-OH radical spin adduct concentration at 600 uM. It is filed as functional. In a few lines:
as §2

The source made the active and inactive calls. No cut-off for these calls is given here.

For `CC[C@H](C)[C@H](NC(=O)[C@H](CO)NC(=O)[C@@H](NC(=O)[C@@H]1CCCN1C(=O)[C@H](C)NC(=O)[C@@H](N)CC(=O)NO)C(C)C)C(=O)N1CCC[C@H]1C(=O)N[C@@H](CCC(N)=O)C(=O)NO`, the IC50 (commonly the concentration that inhibits the measured activity by half) in [1] amounted to 170 µM; in [2], 340 µM; in data set [6] it was 150 µM. For the same molecule, in data set [3], the result was inactive. Further, the Activity in data set [4] was 28%; in [5] (600 uM, in the assay text read “at 600 uM” for “at 300 uM”), 28%; in data set [7] it was “Non-toxic”.

`CC(=O)N(O)CCCCCNC(=O)CCC(=O)N(O)CCCCCNC(=O)CCC(=O)N(O)CCCCCN` [DEFEROXAMINE] had an IC50 in data set [1] of 10 µM. For the same molecule, the outcome in [8] was Active. The Activity in data set [5] (300 uM) stood at 12%. In addition, the viability at 1 µM in data set [9] is 76%. The viability at 10 µM in data set [10] came to 76%.

Turning to `CC[C@H](C)[C@H](NC(=O)[C@H](CO)NC(=O)[C@@H](NC(=O)[C@@H]1CCCN1C(=O)[C@H](C)NC(=O)[C@@H](N)CC(=O)NO)C(C)C)C(=O)N1CCC[C@H]1C(=O)N[C@@H](CCC(N)=O)C(=O)O`, in [1], 360 µM corresponded to half-maximal inhibition (IC50). In addition, the outcome in data set [3] and in [11] was inactive.

For the molecule `CC[C@H](C)[C@H](NC(=O)[C@H](CO)NC(=O)[C@@H](NC(=O)[C@@H]1CCCN1C(=O)[C@H](C)NC(=O)[C@@H](N)CC(N)=O)C(C)C)C(=O)N1CCC[C@H]1C(=O)N[C@@H](CCC(N)=O)C(=O)NO`, the IC50 in data set [1] came out at 360 µM. The result in [3] and in [11] was inactive.
